According to ChEMBL document CHEMBL2331234, “Novel analgesic/anti-inflammatory agents: 1,5-diarylpyrrole nitrooxyalkyl ethers and related compounds as cyclooxygenase-2 inhibiting nitric oxide donors” (J Med Chem, 2013):
Activity calls are given as the source filed them. The rule behind the calls is not given here.

Key:
[1] = system: Rattus norvegicus; experiment: Antiinflammatory activity in Sprague-Dawley/Wistar rat assessed as decrease in carrageenan-induced paw edema at 40 mg/kg, po administered 3 hrs 30 mins after carrageenan-challenge measured after 60 mins (reference value: 2.48 +/- 0.06 mL); type: functional
[2] = system: Rattus norvegicus; experiment: Antiinflammatory activity in Sprague-Dawley/Wistar rat assessed as decrease in carrageenan-induced hyperalgesia at 20 mg/kg, po administered 4 hrs after carrageenan-challenge measured after 120 mins (reference value: 31.4 +/- 3.7 g); type: functional
[3] = system: J774; experiment: Selectivity index, ratio of IC50 for COX1 in mouse J774 cells […]; type: cell-based
[4] = target: T1, Prostaglandin G/H synthase 1 (Mus musculus, UniProt P22437); experiment: Inhibition of arachidonic acid-induced COX1 activity in mouse J774 cells assessed as decrease in PGE2 levels incubated for 15 mins prior to arachidonic acid-challenge measured after 30 mins by RIA; type: cell-based
T1 sequence (P22437 whole entry): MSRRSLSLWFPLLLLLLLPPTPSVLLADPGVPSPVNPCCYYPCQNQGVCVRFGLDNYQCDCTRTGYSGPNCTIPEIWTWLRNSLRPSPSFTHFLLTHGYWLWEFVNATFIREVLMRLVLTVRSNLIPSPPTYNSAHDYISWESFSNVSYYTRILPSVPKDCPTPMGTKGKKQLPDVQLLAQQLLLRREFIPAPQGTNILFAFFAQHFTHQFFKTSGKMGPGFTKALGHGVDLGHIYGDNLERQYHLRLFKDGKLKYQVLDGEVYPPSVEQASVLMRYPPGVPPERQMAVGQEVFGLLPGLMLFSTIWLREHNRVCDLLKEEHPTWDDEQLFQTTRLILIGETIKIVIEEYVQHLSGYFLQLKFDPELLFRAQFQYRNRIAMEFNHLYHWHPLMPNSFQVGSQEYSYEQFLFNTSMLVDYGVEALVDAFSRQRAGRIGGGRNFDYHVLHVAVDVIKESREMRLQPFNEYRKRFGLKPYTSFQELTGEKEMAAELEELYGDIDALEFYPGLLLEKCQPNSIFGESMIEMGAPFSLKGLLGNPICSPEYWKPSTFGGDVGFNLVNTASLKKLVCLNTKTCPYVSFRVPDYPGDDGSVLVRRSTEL
Method in brief: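 Cells were in DMEM with 10% FBS and adhered for 2 h at 37 °C. They were pretreated with compound (10 µM; 0.1-1 µM where inhibition exceeded 50%) for 15 min, then given 15 µM arachidonic acid for 30 min at 37 °C. Supernatant PGE2 was measured by RIA. Triplicate wells were used and the mean of three experiments reported. IC50 came from a variable-slope sigmoidal fit.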

[5] = system: Rattus norvegicus; experiment: Antiinflammatory activity in Sprague-Dawley/Wistar rat assessed as decrease in carrageenan-induced hyperalgesia at 40 mg/kg, po administered 4 hrs after carrageenan-challenge measured after 120 mins (reference value: 31.4 +/- 3.7 g); type: functional
[6] = system: Rattus norvegicus; experiment: Antiinflammatory activity in Sprague-Dawley/Wistar rat assessed as decrease in carrageenan-induced hyperalgesia at 40 mg/kg, po administered 4 hrs after carrageenan-challenge measured after 30 mins (reference value: 34.8 +/- 3.0 g); type: functional
[7] = system: Rattus norvegicus; experiment: Antiinflammatory activity in Sprague-Dawley/Wistar rat assessed as decrease in carrageenan-induced hyperalgesia at 20 mg/kg, po administered 4 hrs after carrageenan-challenge measured after 60 mins (reference value: 33.9 +/- 3.7 g); type: functional
[8] = system: Rattus norvegicus; experiment: Antiinflammatory activity in Sprague-Dawley/Wistar rat assessed as decrease in carrageenan-induced paw edema at 20 mg/kg, po administered 3 hrs 30 mins after carrageenan-challenge measured after 60 mins (reference value: 2.48 +/- 0.06 mL); type: functional
[9] = system: Rattus norvegicus; experiment: Antiinflammatory activity in Sprague-Dawley/Wistar rat assessed as decrease in carrageenan-induced hyperalgesia at 40 mg/kg, po administered 4 hrs after carrageenan-challenge measured after 60 mins (reference value: 33.9 +/- 3.7 g); type: functional
[10] = system: Rattus norvegicus; experiment: Antiinflammatory activity in Sprague-Dawley/Wistar rat assessed as decrease in carrageenan-induced hyperalgesia at 20 mg/kg, po administered 4 hrs after carrageenan-challenge measured after 30 mins (reference value: 34.8 +/- 3.0 g); type: functional
[11] = system: Aorta; experiment: Vasorelaxant activity in Wistar rat endothelium-removed thoracic aortic rings assessed as reduction of KCl-induced vasoconstriction at 0.001 uM to 10 uM treated after KCl-challenge relative to control; type: functional
Method in brief: (§1)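 Thoracic aortic rings from male Wistar rats (250-350 g), endothelium removed by rubbing; removal confirmed as <10% relaxation to ACh 10 µM in KCl 30 mM-contracted rings. Rings contracted with KCl 30 mM; at plateau, 3-fold increasing compound concentrations (1 nM-10 µM) added. Isometric tension recorded. Emax given as % of KCl tone; pIC50 as -log molar concentration halving that tone. 6-10 experiments; also run with ODQ 1 µM.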

[12] = system: Mus musculus; experiment: Antinociceptive activity in po dosed Swiss albino mouse assessed as reduction in number of acetic acid-induced writhing counted 5 mins after acetic acid challenge counted for 10 mins; type: functional; settings: read-out: MED
Method in brief: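 Male Swiss albino mice (23-25 g) dosed orally, then given 0.6% acetic acid (10 mL/kg) ip. Stretching movements counted for 10 min, starting 5 min after the acetic acid. Control group received CMC. At least 7 mice/group; mean ± SEM, ANOVA with Fisher's PLSD.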

[13] = target: T2, Prostaglandin G/H synthase 2 (Mus musculus, UniProt Q05769); experiment: Inhibition of Escherichia coli lipopolysaccharide-induced COX2 activity in mouse J774 cells assessed as decrease in PGE2 levels after 24 hrs by RIA; type: cell-based
T2 sequence (Q05769 whole entry): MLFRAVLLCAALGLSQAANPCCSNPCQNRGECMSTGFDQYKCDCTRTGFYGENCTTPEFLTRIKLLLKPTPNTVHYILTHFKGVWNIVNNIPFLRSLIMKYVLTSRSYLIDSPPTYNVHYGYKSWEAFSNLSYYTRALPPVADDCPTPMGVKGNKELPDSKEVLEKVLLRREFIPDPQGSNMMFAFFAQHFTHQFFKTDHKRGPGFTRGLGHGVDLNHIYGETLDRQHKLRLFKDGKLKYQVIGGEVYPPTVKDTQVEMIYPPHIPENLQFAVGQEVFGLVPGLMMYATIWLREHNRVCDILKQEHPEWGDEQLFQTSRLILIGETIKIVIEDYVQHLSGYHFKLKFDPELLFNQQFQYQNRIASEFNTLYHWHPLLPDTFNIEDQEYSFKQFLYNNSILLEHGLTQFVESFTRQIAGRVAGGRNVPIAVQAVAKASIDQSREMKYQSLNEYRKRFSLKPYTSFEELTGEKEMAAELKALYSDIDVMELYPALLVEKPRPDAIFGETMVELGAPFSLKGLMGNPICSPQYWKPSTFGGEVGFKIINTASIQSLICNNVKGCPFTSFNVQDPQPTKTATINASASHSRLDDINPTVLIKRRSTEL
Method in brief: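 Adhered cells in DMEM/10% FBS were stimulated with E. coli LPS 10 µg/mL for 24 h with compound present at 0.01-10 µM. Supernatant PGE2 was measured by RIA. IC50 came from a variable-slope sigmoidal fit.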

[14] = system: Aorta; experiment: Vasorelaxant activity in Wistar rat endothelium-removed thoracic aortic rings assessed as reduction of KCl-induced vasoconstriction treated after KCl-challenge; type: functional, tissue-based; method in brief: as §1
[15] = system: Aorta; experiment: Vasorelaxant activity in Wistar rat endothelium-removed thoracic aortic rings assessed as reduction of KCl-induced vasoconstriction at 0.001 uM to 10 uM treated after KCl-challenge in presence of guanylate cyclase inhibitor 1H-[1,2,4]-oxadiazolo[4,3-a]quinoxalin-1-one; type: functional, tissue-based
Method in brief: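 Endothelium-denuded aortic rings from male Wistar rats (250-350 g) were preincubated with ODQ 1 µM. Rings were contracted with KCl 30 mM, then given 3-fold increasing concentrations from 1 nM to 10 µM. Emax is the % relaxation of KCl tone. pIC50 was calculated when efficacy reached 50%, from 6-10 experiments.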

In the case of `Cc1c(CCOCCO)cc(-c2ccc(S(C)(=O)=O)cc2)n1-c1ccc(F)c(F)c1`, the Activity [1] is reported as 1.96 mL, the Activity [2] is reported as 41.4 g and the Ratio IC50 [3] is reported as > 23.8. For the same molecule, the IC50 [4] was > 10 µM, the Activity [5] was 49.3 g and the Activity [6] was 53.2 g. It also gave an Activity [7] of 46.7 g, an Activity [8] of 2.16 mL and an Activity [9] of 55.2 g. The Activity [10] was 43.6 g, the Emax [11] was “inactive” and the minimal effective dose [12] was 20 mg/kg.
For `Cc1c(CCOCCO[N+](=O)[O-])cc(-c2ccc(S(C)(=O)=O)cc2)n1-c1cccc(F)c1`, the Activity [1] was 2.08 mL, the Activity [2] was 35.2 g and the Ratio IC50 [3] was > 357. For the same molecule, the IC50 [4] was > 10 µM, the Activity [5] was 34.3 g and the Activity [6] was 47.3 g. The Activity [7] was 40.7 g, the Activity [8] was 2.16 mL and the IC50 [13] was 27 nM. For the same molecule, the Activity [9] was 41 g, the IC50 [14] was 4.79 µM and the pIC50 [14] was “Dose-dependent effect”. For the same molecule, the Activity [15] was “inactive”, the Activity [10] was 43.9 g and the minimal effective dose [12] was 40 mg/kg.
For `Cc1c(CCOCCCO)cc(-c2ccc(S(C)(=O)=O)cc2)n1-c1ccccc1`, the Activity [2] was 46.6 g, the Ratio IC50 [3] was > 1.11 and the IC50 [4] was > 10 µM. For the same molecule, the Activity [7] was 50.3 g, the Activity [8] was 1.86 mL and the IC50 [13] was 8990 nM. For the same molecule, the Activity [10] was 52.9 g, the Emax [11] was “inactive” and the minimal effective dose [12] was 20 mg/kg.
`Cc1c(CCOCCCO[N+](=O)[O-])cc(-c2ccc(S(C)(=O)=O)cc2)n1-c1cccc(F)c1` showed a Ratio IC50 [3] of 126, an IC50 [4] of 2.9 µM and an IC50 [13] of 23 nM. For the same molecule, the Emax [11] was “inactive”.
With `Cc1c(CCOCCO)cc(-c2ccc(S(C)(=O)=O)cc2)n1-c1cccc(F)c1` the Activity [1] was 2.12 mL, the Activity [2] was 37.2 g and the Ratio IC50 [3] was > 217. For the same molecule, the IC50 [4] was > 10 µM, the Activity [5] was 39.5 g and the Activity [6] was 51.4 g. For the same molecule, the Activity [7] was 48.6 g, the Activity [8] was 2.46 mL and the Activity [9] was 45.3 g. The Activity [10] was 46.9 g, the Emax [11] was “inactive” and the minimal effective dose [12] was 20 mg/kg.
`Cc1c(CCOCCCO[N+](=O)[O-])cc(-c2ccc(S(C)(=O)=O)cc2)n1-c1ccccc1` was tested, and the Activity [2] was 45.6 g, the Ratio IC50 [3] was > 667 and the IC50 [4] was > 10 µM. For the same molecule, the Activity [7] was 51.6 g, the Activity [8] was 1.8 mL and the IC50 [14] was ≥ 10 µM. For the same molecule, the pIC50 [14] was “Dose-dependent effect”, the Activity [15] was “inactive” and the Activity [10] was 53.7 g. For the same molecule, the Emax [11] was 48% and the minimal effective dose [12] was 20 mg/kg.
`Cc1c(CCOCCCO[N+](=O)[O-])cc(-c2ccc(S(C)(=O)=O)cc2)n1-c1ccc(F)cc1` was tested, and the Ratio IC50 [3] was > 52.6, the IC50 [4] was > 10 µM and the Emax [11] was “inactive”.
With `Cc1c(CCOCCO)cc(-c2ccc(S(C)(=O)=O)cc2)n1-c1ccccc1` the Activity [2] was 37.8 g, the IC50 [4] was > 10 µM and the Activity [7] was 49.2 g. The Activity [8] was 1.34 mL, the Activity [10] was 56.6 g and the Emax [11] was “inactive”. It also gave a minimal effective dose [12] of 10 mg/kg.
For `Cc1c(CCOCCO[N+](=O)[O-])cc(-c2ccc(S(C)(=O)=O)cc2)n1-c1ccccc1`, the Activity [2] was 48.7 g, the Ratio IC50 [3] was > 588 and the IC50 [4] was > 10 µM. For the same molecule, the Activity [7] was 55.3 g, the Activity [8] was 1.45 mL and the Activity [14] was “Dose-dependent effect”. For the same molecule, the IC50 [14] was 6.03 µM, the Activity [15] was “inactive” and the Activity [10] was 54.2 g. It also gave a minimal effective dose [12] of 10 mg/kg.
With `O=[N+]([O-])OCC(CO[N+](=O)[O-])O[N+](=O)[O-]` [NITROGLYCERIN] the Emax [11] was 93%.
Work on `Cc1c(CCOCCCO)cc(-c2ccc(S(C)(=O)=O)cc2)n1-c1cccc(F)c1` yielded a Ratio IC50 [3] of 15.4, an IC50 [4] of 3.7 µM and an IC50 [13] of 240 nM. The Emax [11] was “inactive”.
`Cc1c(CCOCCCO)cc(-c2ccc(S(C)(=O)=O)cc2)n1-c1ccc(F)cc1` was tested, and the Ratio IC50 [3] was > 10.6, the IC50 [4] was > 10 µM and the Emax [11] was “inactive”.
With `Cc1c(CCOCCO[N+](=O)[O-])cc(-c2ccc(S(C)(=O)=O)cc2)n1-c1ccc(F)c(F)c1` the Activity [1] was 2.1 mL, the Activity [2] was 38.8 g and the Ratio IC50 [3] was > 10.9. The IC50 [4] was > 10 µM, the Activity [5] was 35.3 g and the Activity [6] was 49.5 g. The Activity [7] was 46.9 g, the Activity [8] was 2.19 mL and the Activity [9] was 42.5 g. For the same molecule, the IC50 [14] was ≥ 10 µM, the pIC50 [14] was “Dose-dependent effect” and the Activity [15] was “inactive”. For the same molecule, the Activity [10] was 44.6 g and the minimal effective dose [12] was 20 mg/kg.
